Tests used:
[1] = system: MCF7; test: Cytotoxicity against human MCF7 cells assessed as growth inhibition at 50 uM after 48 hrs by SRB assay relative to control; assay type: functional; settings: MCF7, 48 h, read-out: GI
How it was run: (§1)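 SRB growth-inhibition run in RPMI-1640/10% FBS at 37°C, 5% CO₂. Cell lines were seeded (PC-3 7000, MCF-7 8000, A549 7500, HCT-116 7000/well) and attached 24 h. The treatment series included 50 μM, with 48 h exposure. Cells were cold-TCA fixed and stained with 0.4% SRB. Dye was solubilized in 10 mM Tris pH 10.4 and read at 540 nm against untreated control.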

[2] = system: HCT-116; test: Cytotoxicity against human HCT116 cells assessed as growth inhibition at 50 uM after 48 hrs by SRB assay relative to control; assay type: functional; settings: HCT-116, 48 h, read-out: GI; how it was run: as §1
[3] = system: PC-3; test: Cytotoxicity against human PC3 cells assessed as growth inhibition at 50 uM after 48 hrs by SRB assay relative to control; assay type: functional; settings: PC-3, 48 h, read-out: GI; how it was run: as §1
[4] = system: A549; test: Cytotoxicity against human A549 cells assessed as growth inhibition at 50 uM after 48 hrs by SRB assay relative to control; assay type: functional; settings: A549, 48 h, read-out: GI; how it was run: as §1
[5] = system: PC-3; test: Cytotoxicity against human PC3 cells assessed as growth inhibition after 48 hrs by SRB assay; assay type: functional, cell-based; settings: PC-3, 48 h
How it was run: (§2)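 Cells were grown in RPMI-1640 with 10% FBS and penicillin/streptomycin at 37°C, 5% CO₂. Seeding was PC-3 7000, MCF-7 8000, A549 7500 and HCT-116 7000 cells/well, with 24 h attachment. Cells were exposed to 1, 5, 10, 30 and 50 μM for 48 h, with a 5-fluorouracil reference. Cells were TCA-fixed (1 h, 4°C) and stained with 0.4% SRB. Bound dye was dissolved in 10 mM Tris pH 10.4 and read at 540 nm. IC50 came from the concentration-response.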

[6] = system: HCT-116; test: Cytotoxicity against human HCT116 cells assessed as growth inhibition after 48 hrs by SRB assay; assay type: functional, cell-based; settings: HCT-116, 48 h; how it was run: as §2
[7] = system: MCF7; test: Cytotoxicity against human MCF7 cells assessed as growth inhibition after 48 hrs by SRB assay; assay type: functional, cell-based; settings: MCF7, 48 h; how it was run: as §2
[8] = system: A549; test: Cytotoxicity against human A549 cells assessed as growth inhibition after 48 hrs by SRB assay; assay type: functional, cell-based; settings: A549, 48 h; how it was run: as §2

| SMILES | inhibition of growth at 50 µM [1] | inhibition of growth at 50 µM [2] | inhibition of growth at 50 µM [3] | inhibition of growth at 50 µM [4] | IC50 [5] | IC50 [6] | IC50 [7] | IC50 [8] |
| --- | --- | --- | --- | --- | --- | --- | --- | --- |
| C#CCOc1ccc([C@@H]2CC(=O)c3cc(CC=C(C)C)c(OC)cc3O2)cc1 | 68% | 75% | 52% | 53% |  |  |  |  |
| COc1cc2c(cc1CC=C(C)C)[C@H](O)C[C@@H](c1ccc(O)cc1)O2 | 49% | 37% | 13% | 48% |  |  |  |  |
| COc1cc2c(cc1CC=C(C)C)C(=O)C[C@@H](c1ccc(Oc3ccc(F)cc3)cc1)O2 | 37% | 29% | 19% | 27% |  |  |  |  |
| COc1cc2c(cc1CC=C(C)C)C(=O)C[C@@H](c1ccc(Oc3ccccc3)cc1)O2 | 69% | 76% | 53% | 46% |  |  |  |  |
| CCCCOc1ccc([C@@H]2CC(=O)c3cc(CC=C(C)C)c(OC)cc3O2)cc1 | 57% | 60% | 48% | 37% |  |  |  |  |
| COc1cc(O)c(C(=O)/C=C/c2ccc(O)cc2)cc1CC=C(C)C | 73% | 63% | 44% | 68% |  |  |  |  |
| COc1cc2c(cc1CC=C(C)C)/C(=N/NC(N)=O)C[C@@H](c1ccc(O)cc1)O2 | 93% | 87% | 67% | 77% | 27.7 µM | 24.3 µM | 19.5 µM | 25.3 µM |
| COc1cc2c(cc1CC=C(C)C)C(=O)C[C@@H](c1ccc(Oc3cccc([N+](=O)[O-])c3)cc1)O2 | 53% | 46% | 21% | 37% |  |  |  |  |
| COc1ccc([C@@H]2C/C(=N/OCc3cn(-c4cccc(CO)c4)nn3)c3cc(CC=C(C)C)c(OC)cc3O2)cc1 | 42% | 27% | 34% | 43% |  |  |  |  |
| CCCOc1ccc([C@@H]2CC(=O)c3cc(CC=C(C)C)c(OC)cc3O2)cc1 | 60% | 63% | 54% | 43% |  |  |  |  |
| COc1ccc([C@@H]2CC(=O)c3cc(CC=C(C)C)c(OC)cc3O2)cc1 | 65% | 68% | 58% | 45% |  |  |  |  |
| COc1ccc([C@@H]2C/C(=N/OCc3cn(-c4cc(OC)c(OC)c(OC)c4)nn3)c3cc(CC=C(C)C)c(OC)cc3O2)cc1 | 45% | 29% | 36% | 28% |  |  |  |  |
| COc1cc2c(cc1CC1OC1(C)C)C(=O)C[C@@H](c1ccc(O)cc1)O2 (some centres undefined) | 98% | 97% | 92% | 79% | 27.4 µM | 29 µM | 30.9 µM | 29.8 µM |
| CCOc1ccc([C@@H]2CC(=O)c3cc(CC=C(C)C)c(OC)cc3O2)cc1 | 57% | 65% | 60% | 37% |  |  |  |  |

Source: ChEMBL document CHEMBL4145481, “Synthesis and biological evaluation of novel bavachinin analogs as anticancer agents” (Eur J Med Chem, 2018)
